Published values of several laboratories.
pIC50: −log10 of the molar value.

C[C@@H](Nc1cc(F)cc(F)c1)c1cc(C(=O)N(C)C)cc2c(=O)cc(N3CCOCC3)oc12 — Tmax (human, plasma; oral, 30 mg, patients): 1.53 h
CC(=O)O[C@@H]1c2c(ccc3ccc(=O)oc23)OC(C)(C)[C@@H]1OC(=O)C1(C)OC1C (stereo partly drawn) — pIC50 (RD; cell growth or viability, WST-1): 4.37
CCOC(=O)[C@@]12C[C@@H]1[C@@H](n1ccc3c(NC)nc(C#Cc4ccc(Cl)s4)nc31)[C@H](O)[C@@H]2O — MRT (male Sprague-Dawley rat, plasma; oral, 1 mg/kg): 2.34 h
COc1cc(OC)cc(N(CCNC(C)C)c2ccc3ncc(-c4cnn(C)c4)nc3c2)c1 — Papp (LLC-PK1; Caco-2): 19.8 ×10⁻⁶ cm/s
CCOC(=O)CC1SC(=NN=Cc2ccccc2Cl)NC1=O (stereo not drawn) — CC50 (LLC-MK2; cell growth or viability, MTT; 96 h, pH 7.2): 229 µM
C=C1CC[C@@H]2[C@](C)(CO)[C@H](O)CC[C@@]2(C)[C@@H]1C/C=C1/C(=O)OC[C@H]1O — inhibition (UDP-glucuronosyltransferase 2B7 (UGT2B7, Homo sapiens, UniProt P16662); enzyme activity, inhibitor; 100 µM, pH 7.4): 94%
CC1(C)CC[C@]2(C)CC[C@]3(C)[C@H]4CC=C5[C@@H](CC[C@H](O)C5(C)C)[C@]4(C)CC[C@@]3(C)[C@@H]2C1 — pIC50 (RD; cell growth or viability, WST-1): 4.10
COc1cccc(OC)c1-c1cc(C(=O)NC2(C(=O)O)C3CC4CC(C3)CC2C4)nn1-c1ccc(C(=O)N(C)CCCN(C)CCCN(C)C(=O)CN2CCN(CC(=O)[O-])CCN(CC(=O)[O-])CCN(CC(=O)[O-])CC2)cc1C(C)C.[177Lu+3] (stereo not drawn) — tracer uptake (HT-29; liver; intravenous, 4 h, tumour-bearing): 3.1 %ID/g
CCOC(=O)CC1SC(=NN=Cc2ccc(O)c(OC)c2)NC1=O (stereo not drawn) — CC50 (LLC-MK2; cell growth or viability, MTT; 96 h, pH 7.2): 545 µM
CC(C)n1cc(C#N)c2cc(-n3cc(C(=O)O)cn3)ccc21 — Tmax (human, plasma; oral, 200 mg, single dose, fasted, healthy volunteers): 2.7 h
CCOC(=O)CC1SC(=NN=Cc2cccc(Br)c2)NC1=O (stereo not drawn) — CC50 (LLC-MK2; cell growth or viability, MTT; 96 h, pH 7.2): 446 µM
COC(=O)[C@]1(O)C[C@@H](O)[C@@H](O)[C@H](OC(=O)/C=C/c2ccc(O)c(O)c2)C1 — pIC50 (RD; cell growth or viability, WST-1): 4.44
